Assay outcomes from PubChem.
This is a sample that favours compounds with a hit; in the whole collection about 1.9% have one here.
SR-BI DiI inh – blocks mouse SR-BI lipid uptake from DiI-HDL | Q61009 | ldlA[mSR-BI] CHO cells, DiI-HDL uptake fluorescence, 3 h | inhibition, % at 12.5 µM | 320,000 compounds, 0.96% hits;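 active means mean replicate inhibition of at least 70% and a set share of replicates each scoring 70 or more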;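 further: 0% = median of neutral control wells and 100% = median of positive control wells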
SR-BI DiI-HDL act – activators of SR-BI mediated HDL lipid uptake | CHO ldlA[mSR-BI] cells, DiI-HDL uptake fluorescence, 3 h; 100 = double the neutral-control signal | 320,000 compounds, 0.096% hits | AID 504775 | activation, % at 12.5 µM;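 active means mean replicate activation of at least 60% and every replicate at or above 60%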;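 further: 0% = median plate neutral-control signal and 100% = twice that signal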
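Assay system: LDL receptor-deficient CHO ldlA cells overexpressing murine SR-BI / Medium: BSA-supplemented, HEPES-buffered Ham's F12, pH 7.4 / Probe or stimulus: DiI-labelled HDL at 10 µg/mL final / Timing: compound with DiI-HDL co-incubation, 3 h at 37 °C / Technique: bottom-read cell fluorescence after medium removal, ex 550/em 595 nm / Measure: HDL uptake via cellular fluorescence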
N-glyco inh – N-linked glycosylation inhibition; 360,000 compounds, 0.23% hits; reporter increase, % at 12.5 µM; D54 ERlucT glycosylation luciferase reporter, 24 h; percent of 100 nM tunicamycin response; AID 588692;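 active means mean luciferase reporter signal, scaled so untreated is 0 and the glycosylation-blocking control 100, at or above a set limit in every replicate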;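 further: luciferase carries N-glycosylation sites so blocking glycosylation raises the light; 0% = median of neutral control wells and 100% = median of 100 nM tunicamycin wells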
PglD inh – PglD (C. jejuni) enzyme inhibition; purified PglD enzyme, DTNB colorimetric CoA detection; inhibition, % at 12.5 µM; 360,000 compounds, 0.098% hits; in the data active means inhibition above about 16%, passing the limit was not always enough
HIV Env fusion – blocks HIV Env-driven cell-cell fusion; HeLa-JRFL Env/CEM21 cell fusion, luciferase; inhibition, % at 12.3 µM; 360,000 compounds, 1.1% hits; AID 651610;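 active means mean replicate inhibition score of at least 50 and every replicate individually at or above 50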;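 further: 0% = plate neutral controls and 100% = maraviroc near 300 nM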
Rtt109 Vps75 – inhibitors of Candida albicans Rtt109/Vps75 histone acetyltransferase; AID 540336; inhibition, % at 34.9 µM; Q5AAJ8; 330,000 compounds, 0.16% hits; purified Rtt109/Vps75, ThioGlo CoA-SH fluorescence, 4 h;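 active means inhibition of at least 50% in every replicate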
Target sequence (Q5AAJ8 whole entry, looked up): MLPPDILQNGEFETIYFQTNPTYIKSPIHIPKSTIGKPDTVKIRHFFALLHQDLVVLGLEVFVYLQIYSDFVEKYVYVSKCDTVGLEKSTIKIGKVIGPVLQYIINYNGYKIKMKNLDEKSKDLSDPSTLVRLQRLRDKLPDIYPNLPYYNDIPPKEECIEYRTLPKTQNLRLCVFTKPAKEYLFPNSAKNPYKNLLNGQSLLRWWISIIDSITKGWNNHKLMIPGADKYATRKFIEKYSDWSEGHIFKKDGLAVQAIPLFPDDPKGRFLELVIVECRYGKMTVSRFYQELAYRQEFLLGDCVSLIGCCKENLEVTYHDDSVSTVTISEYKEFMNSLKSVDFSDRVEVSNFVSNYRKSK
Active calls of the source: *; i = inactive; ? = inconclusive; nt = no result shown; [ ] = dose if it differs, or a comment.

SMILES	SR-BI DiI inh	SR-BI DiI-HDL act	N-glyco inh	PglD inh	HIV Env fusion	Rtt109 Vps75
COCC(=O)N1[C@H](CO)[C@@H]2c3ccccc3N(C(=O)c3ccncc3)C[C@@H]21	nt	nt	nt	3.5	nt	nt
CCc1ccc(/C=C2\SC(=S)N(CCC(=O)Nc3cc(C)on3)C2=O)cc1	0.8	-0.8	0.6	nt	50.9	nt
CCS(=O)(=O)N[C@H]1CC[C@H](CC(=O)N2CCCCC2)O[C@H]1CO	nt	nt	nt	3.3	-14.3[16.7 µM]	nt
CCOc1ccc(-c2nnc(SCC(=O)Nc3ccc4c(c3)c3ccccc3n4CC)n2N)cc1	40.6	-40.6	73.3*	0.2	-224.3	4.2
COc1ccc(NC(=O)N(C)C[C@H]2Oc3c(NC(=O)C4CCOCC4)cccc3C(=O)N([C@@H](C)CO)C[C@@H]2C)cc1	nt	nt	nt	3.2	nt	nt
N#Cc1ccc(-c2ccc(OCC(=O)Nc3cccnc3)cc2)cc1	-5.2	5.2	-5.1	-0.7	59.4*	-5.4
O=C(c1ccco1)N1CCN(C(=O)C2CC2)CC1	-67.1	67.1*	-1.5	0.2	5.4	-23.4
CCN(CC)C(=O)c1ccc(S(=O)(=O)N2CCC(c3nc4ccccc4s3)CC2)cc1	25.8	-25.8	-3.2	1.5	nt	3.1
C[C@@H]1CN([C@H](C)CO)C(=O)c2cc(NC(=O)CCCCCC(=O)Nc3ccccc3N)ccc2O[C@@H](C)CCCCO[C@@H]1CN(C)C(=O)C1CCCCC1	nt	nt	nt	-6.3	-40.3[16.7 µM]	nt
N#CC1=C(N)N2C(=C(C#N)C1c1cccc(Br)c1)Nc1ccccc12 (centres undefined)	31.3	-31.3	-10.5	nt	64.8*	6.9
C[C@@H]1CN([C@H](C)CO)C(=O)c2cc(NS(=O)(=O)c3ccc(Cl)cc3)ccc2O[C@@H](C)CCCCO[C@@H]1CN(C)Cc1ccccc1	nt	nt	nt	-0.2	65.2*[16.7 µM]	nt
CC1CCN(C(=O)c2cccc(S(=O)(=O)N3CCN(c4ccccc4)CC3)c2)CC1	-9.1	9.1	-0.3	nt	19.9	-13.2
CCN1/C(=C/c2cc[n+](CCCS(=O)(=O)[O-])c3ccccc23)Sc2ccccc21	-10.8	10.8	4.3	nt	8.8	12.6
CC1=C(C(=O)OCCOc2ccccc2)C(c2coc3ccccc3c2=O)C2=C(CCCC2=O)N1 (centres undefined)	nt	nt	-1.1	nt	56.8*	-4.2
NC(=O)[C@H]1CC2(CC(c3cccc(NC(=O)COc4ccc(Cl)cc4)c3)=NO2)CN1C(=O)c1ccc(Cl)cc1 (some centres undefined)	66.2	-66.2	-1.0	4.3	35.0	-6.6
C=COCCNC(=O)Nc1ccc(Cl)cc1Cl	71.5*	-71.5	-2.0	-2.3	nt	-6.3
CN1C(=O)c2cc(NC(=O)c3cscn3)ccc2OC[C@@H]2O[C@@H](CC(=O)NCc3ccc(Cl)c(Cl)c3)CC[C@H]21	nt	nt	nt	2.4	57.2*[16.7 µM]	nt
COc1ccccc1NC(=O)N1CC[C@@H]2[C@H]1c1cc(C#Cc3ccc(F)cc3)ccc1N(C)[C@@H]2CO	nt	nt	nt	2.0	nt	nt
O=C(CCN1Cc2ccccc2C1)c1ccc2c(c1)OCCO2	-24.2	24.2	0.4	0.5	nt	100.0*
O=C(NNc1ccnc2cc(Cl)ccc12)C1CCCCC1	-0.5	0.5	0.0	nt	10.3	-7.8
COc1cccc(/C=C2/Sc3ccc(C(=O)NCCN4CCCC4)cc3NC2=O)c1	-10.6	10.6	-11.3	0.7	11.3	54.9*
CCCNC(=O)C[C@@H]1CC[C@H]2[C@H](COc3ccc(NC(=O)c4cccc(F)c4)cc3C(=O)N2C)O1	nt	nt	nt	-1.2	10.3[16.7 µM]	nt
CO[C@@H]1CN(C)C(=O)c2ccc(NC(=O)c3nc4ccccc4s3)cc2OC[C@@H](C)NC[C@@H]1C	nt	nt	nt	1.3	-0.9[16.7 µM]	nt
O=C(NC(Nc1nc2ccc([N+](=O)[O-])cc2s1)(C(F)(F)F)C(F)(F)F)c1cccnc1	30.1	-30.1	-11.9	nt	123.1*	nt
Cc1ccc(Cn2c(SCC(=O)NCC3CCCO3)nc3ccsc3c2=O)cc1 (centres undefined)	-60.4	60.4*	0.7	nt	12.7	19.4
SMILES	SR-BI DiI inh	SR-BI DiI-HDL act	N-glyco inh	PglD inh	HIV Env fusion	Rtt109 Vps75
CCN(CC)c1ccc(/C=N/NC(=O)Nc2ccccc2)cc1	17.2	-17.2	0.0	nt	-51.9	7.4
CCOc1ccccc1NC(=O)Nc1cccc(NC(C)=O)c1	nt	nt	1.8	-1.6	32.5	3.2
Cc1cnc2ncc3sccc3c2c1	-28.2	28.2	0.0	nt	21.4	3.8
c1ccc(Cn2nnnc2C(c2ccccn2)N2CCOCC2)cc1 (centres undefined)	-1.2	1.2	2.0	-5.8	nt	62.6*
COC(=O)c1cccc(N2CCCC2=O)c1	nt	nt	1.3	4.1	-18.3	-0.5
Nc1ccc(-c2nc(-c3ccccc3)nc3ccccc23)cc1	71.5*	-71.5	-0.6	-4.7	7.5	-13.1
COc1cccc(C(=O)Nc2ccc3c(c2)C(=O)N(C)C[C@H](OC)[C@H](C)CN(C)[C@@H](C)CO3)c1	nt	nt	nt	4.7	nt	nt
COc1cc(OC)cc(C(=O)Nc2nc(-c3ccccc3)c(-c3ccccc3)o2)c1	?	-73.6	-2.5	nt	6.5	nt
COCC#Cc1ccc2c(c1)O[C@@H](CN(C)S(=O)(=O)c1cccc(OC)c1)[C@H](C)CN([C@H](C)CO)S2(=O)=O	nt	nt	nt	-1.1	20.8[16.7 µM]	nt
COC(=O)[C@]12C[C@H](CC(=O)NCc3ccc(OC)c(OC)c3)C(=O)N(CCC3=CCCCC3)C1=C[C@H](C(C)(C)C)O[C@@H]2C	nt	nt	nt	nt	82.3*	nt
COc1ccc(OC)c(NC(=O)CCNS(=O)(=O)c2cccs2)c1	18.6	-18.6	-1.2	2.2	0.2	-9.6
O=C(Nc1cccc(F)c1)c1cc(S(=O)(=O)N2CCC(C(=O)O)CC2)ccc1F	-18.3	18.3	1.4	9.8	76.7*	-1.2
C[C@H](CO)N1C[C@H](C)[C@@H](CN(C)S(=O)(=O)c2ccc(F)cc2)Oc2ccc(NS(=O)(=O)c3cn(C)cn3)cc2CC1=O	nt	nt	nt	nt	64.1*[16.7 µM]	nt
CC(=O)c1c(C)[nH]c(C(=O)OCC(=O)Nc2cccc(S(=O)(=O)N3CCCC3)c2)c1C	45.3	-45.3	4.4	3.2	34.8	7.8
CCSS(=O)(=O)c1cccc2cccnc12	0.8	-0.8	1.6	12.1	-2.2	153.8*
CCOC(=O)C1=C(C(=O)OCC)C2N(Cc3ccc(Br)cc3)c3ccccc3[C@@]23C[C@@H](C(=O)OC)N(S(=O)(=O)c2cccs2)C3=N1 (some centres undefined)	nt	nt	nt	nt	59.0*	nt
COC(=O)c1cc(-c2c(-c3cc(OC)c(OC)c(OC)c3)noc2C)cc([N+](=O)[O-])c1	18.4	-18.4	6.8	-1.0	-11.0	13.6
COc1cccc(CNC(=O)C[C@@H]2CC[C@@H](NC(=O)C3CC3)[C@H](CO)O2)c1	nt	nt	nt	-2.7	-6.1[16.7 µM]	nt
CC(=O)N(C)C[C@@H]1Oc2cc(-c3ccc(F)cc3)ccc2S(=O)(=O)N([C@H](C)CO)C[C@@H]1C	nt	nt	nt	-0.9	-6.9[16.7 µM]	nt
